Laboratory results published in ChEMBL document CHEMBL3785003, “Di- and Triterpenoids from the Leaves of Casearia balansae and Neurite Outgrowth Promoting Effects of PC12 Cells” (J Nat Prod, 2016).
Calls of active or inactive are those of the source. The calls are words filed in the database; no cut-off is given here.

Experiments:
PC-12 [1] = test: Induction of NGF-mediated neutrite outgrowth of rat PC12 cells after 96 hrs by phase contrast microscopic analysis; format: functional, cell-based; conditions: for EC50: PC-12, 96 h
In short: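 PC12 cells grown at 37 °C in DMEM with 5% heat-inactivated FBS and 5% horse serum, dissociated with 1 mM EGTA in PBS, seeded on poly-L-lysine (3 × 10^4 cells/well). After 24 h, switched to 1% FBS/1% HS medium with NGF 20 ng/mL plus test concentrations. Scored as % neurite-bearing cells; EC50 by regression; triplicate.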

PC-12 [2] = test: Induction of neutrite outgrowth of rat PC12 cells after 96 hrs in absence of NGF by phase contrast microscopic analysis; format: functional, cell-based
In short: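 Poly-L-lysine-seeded PC12 cells (3 × 10^4 cells/well) in 1% FBS/1% horse serum test medium with graded compound concentrations for 96 h. Neurites at least one cell-body diameter counted as neurite-bearing under phase contrast. At least 100 cells per field, three fields per well, six wells per sample. Result expressed as percentage of total cells.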

With `CC(C)=CCC[C@](C)(O)[C@H]1CC[C@@]2(C)[C@@H]3CC=C4[C@@H](CCC(=O)C4(C)C)[C@]3(C)C(=O)C[C@]12C` the EC50 (PC-12 [1]) was over 50 µM.
`CC(C)(O)/C=C/C(=O)[C@](C)(O)[C@H]1CC[C@@]2(C)[C@@H]3CC=C4[C@@H](C[C@H](O)C(=O)C4(C)C)[C@]3(C)C(=O)C[C@]12C` showed an EC50 (PC-12 [1]) of over 50 µM.
With `CC(=O)[C@H]1CC[C@@]2(C)[C@@H]3CC=C4[C@@H](C[C@H](O)C(=O)C4(C)C)[C@]3(C)C(=O)C[C@]12C` the EC50 (PC-12 [1]) was over 50 µM.
With `C=CC(=C)CC[C@]1(C)[C@H](C)C[C@H](OC)[C@@]23C(=C[C@@H](OC(C)=O)C[C@@H]12)[C@@H](OC(=O)CCC)O[C@@H]3OC(C)=O` the EC50 (PC-12 [1]) was 5.2 µM.
`CC(C)=CCC[C@](C)(O)[C@H]1CC[C@@]2(C)[C@@H]3CC=C4[C@@H](C[C@H](O)C(=O)C4(C)C)[C@]3(C)C(=O)C[C@]12C` was tested, and the EC50 (PC-12 [1]) was 10 µM.
For `C=C(C)[C@@H](C)C[C@@H](O)[C@@H](C)[C@H]1CC[C@@]2(C)[C@@H]3CCC4=C(C[C@]35O[C@@H]5C[C@]12C)C(=O)C[C@H](O)C4(C)C`, the EC50 (PC-12 [1]) was over 50 µM.
In the case of `C=CC(=C)CC[C@]1(C)[C@H](C)C[C@H](OC)[C@@]23C(=C[C@@H](O)C[C@@H]12)[C@@H](OC)O[C@H]3OC(C)=O`, the EC50 (PC-12 [1]) is reported as 8.3 µM.
Molecule `C=CC(=C)CC[C@]1(C)[C@H](C)C[C@H](OC)[C@@]23C(=C[C@@H](O)C[C@@H]12)[C@@H](OC)O[C@H]3OC` has an EC50 (PC-12 [1]) of 5.4 µM.
`CC(C)=CCC(=O)[C@](C)(O)[C@H]1CC[C@@]2(C)[C@@H]3CC=C4[C@@H](C[C@H](O)C(=O)C4(C)C)[C@]3(C)C(=O)C[C@]12C` was tested, and the Activity (PC-12 [1]) was “inactive” and the Activity (PC-12 [2]) was “inactive”.
Molecule `C=CC(=C)CC[C@]1(C)[C@H](C)C[C@H](OC)[C@@]23C(=C[C@H](O)C[C@@H]12)[C@@H](OC)O[C@@H]3OC(C)=O` has an EC50 (PC-12 [1]) of 2.9 µM.
